Experimental findings from ChEMBL document CHEMBL1799922, “Synthesis and antimycobacterial activity of prodrugs of indeno[2,1-c]quinoline derivatives” (Eur J Med Chem, 2011) are described below.

Values after ≈ are worked out from the molar mass of the structure shown.

Data set [1] concerns Mycobacterium tuberculosis. Nature of the data set: Antimicrobial activity against Mycobacterium tuberculosis H37Rv ATCC 27294 after 16 to 24 hrs by microplate alamar blue assay. In kind it is functional. The method in brief: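 M. tuberculosis H37Rv inoculum 2×10^5 cfu/mL (100 µL) added to twofold dilutions in Middlebrook 7H12 medium; final test range 128 µM to 0.5 µM from 12.8 mM DMSO stocks. Incubated 37 °C; day 7 Tween 80 plus Alamar Blue added, further 16-24 h at 37 °C. Fluorescence ex 530/em 590 nm; MIC = lowest concentration giving >90% fluorescence reduction versus replicate bacteria-only controls. Rifampin, isoniazid controls.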
In general terms: Alamar Blue is a resazurin reagent that responds to reducing activity.

Data set [2] can be described thus: Cytotoxicity against human U937 cells assessed as cell viability at 1.25 ug/ml after 72 hrs by MTT assay. Format: cell-based, U-937. The note with it: read-out: Activity. The method in brief:
(§1)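 U937 human monocytic cells plated at 1 × 10^5 cells/mL and allowed to adhere for 1 h at 37 °C in 5% CO2. Non-adherent cells were washed off with RPMI 1640. Adherent cells were exposed to compound in triplicate, with medium alone as the live control and 3% Tween 20 as the dead control. MTT (5 mg/mL in PBS) was then added for 3 h at 37 °C. Formazan was dissolved in 0.4 M HCl/isopropanol and absorbance read at 600 nm. Results are expressed as % cell viability.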

Data set [3] can be described thus: Cytotoxicity against human U937 cells assessed as cell viability at 5 ug/ml after 72 hrs by MTT assay. In kind it is cell-based, U-937. The note with it: read-out: Activity. Put shortly:
as §1
Background: Tetrazolium assays rely on reduction of a dye to a coloured formazan, in cell work by metabolically active cells.

Data set [4] can be described thus: Cytotoxicity against human U937 cells assessed as cell viability at 10 ug/ml after 72 hrs by MTT assay. Format: cell-based, U-937. The note with it: read-out: Activity. The method in brief: as §1
Data set [5] in a line: Cytotoxicity against human U937 cells assessed as cell viability at 20 ug/ml after 72 hrs by MTT assay. In kind it is cell-based, U-937. The settings on record: read-out: Activity. The method in brief:
as §1

Data set [6] is described as follows: Stability of the compound in 10% aqueous ammonia buffer at pH 8 assessed as hydrolysis to 2-bromo-6-(1H-imidazol-1-yl)-7H-indeno[2,1-c]quinolin-7-one oxime at 1 mg at 37 degC by LC-MS analysis. Set-up: scale not given: the % may be the effect or the level left. In kind it is physicochemical. Put shortly:
(§2)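 Chemical hydrolysis: 1 mg prodrug dissolved in 1 mL of 10% aqueous ammonia in methanol (pH 8) and held in a thermostatted water bath at 37 °C, up to 24 h. Conversion to the parent oxime was followed by TLC and LC-MS. t1/2 is the time to 50% hydrolysis.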

Data set [7] is described as follows: Half life in human blood serum by LC-MS analysis. In kind it is ADME, cell-free, Plasma. The method in brief: (§3)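 Enzymatic hydrolysis: 1 mg prodrug dissolved in 1 mL ethanol, then 200 µL preheated human blood serum diluted to 80% with 0.16 M phosphate buffer (pH 7.4) was added. Samples were kept at 37 °C (24 h) and centrifuged 10 min at 10,000 rpm. Remaining prodrug in the supernatant was monitored by TLC and LC-MS. t1/2 is the time to 50% hydrolysis.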

Data set [8] in a line: Half life in 10% aqueous ammonia buffer at pH 8 assessed as hydrolysis to 2-bromo-6-(1H-imidazol-1-yl)-7H-indeno[2,1-c]quinolin-7-one oxime at 37 degC by LC-MS analysis. Format: physicochemical. The method in brief: as §2
Data set [9] is described as follows: Octanol-water partition coefficient, log P of the compound at pH 7.4 at room temperature by UV spectrophotometric analysis. Format: physicochemical. Put shortly: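 Shake-flask method at room temperature: 1-octanol and phosphate buffer (pH 7.4) were pre-saturated by shaking for 24 h. Compound at 10^-4 M in equal volumes of both phases was shaken vigorously for 1 h, left to stand 15 min, then centrifuged 10 min at 10,000 rpm. UV absorbance of each phase was read at 280 nm against blanks, and P was taken as the octanol/water absorbance ratio.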

Data set [10] in a line: Selectivity index, ratio CC50 for human U937 cells to MIC for Mycobacterium tuberculosis H37Rv ATCC 27294. Format: functional, U-937.
The next data set concerns Serum. Nature of the data set: Stability of the compound in 80% human blood serum assessed as hydrolysis to 2-bromo-6-(1H-imidazol-1-yl)-7H-indeno[2,1-c]quinolin-7-one oxime at 1 mg after 24 hrs at 37 degC by LC-MS analysis. Format: ADME, cell-free. Set-up: scale not given: the % may be the effect or the level left. Put shortly: as §3

The molecule `CC1(OC(=O)CC(F)(F)F)c2ccccc2-c2c1c(-n1ccnc1)nc1ccc(Br)cc21` (stereo unspecified) came in with an MIC in data set [1] of 0.5 µg/mL (≈ 0.995 µM). Moreover, the viability at 72 h, 1.25 ug/ml in [2] stood at 92%. For the same molecule, the viability at 72 h, 5 ug/ml in [3] turned out to be 80%. Moreover, the viability at 72 h, 10 ug/ml in [4] was found to be 62%. In addition, in data set [5], the viability at 72 h, 20 ug/ml worked out at 26%. Also, in data set [6], the Activity is reported as 96%. Also, the half-life in data set [7] was 480 h; in [8], 24 h. Also, in [9], the logD is 1.8. For the same molecule, the “Selectivity Index” value in [10] is 22.4.
In data set [1], `CCCCCCC(=O)O/N=C1\c2ccccc2-c2c1c(-n1ccnc1)nc1ccc(Br)cc21` returned an MIC of 0.36 µg/mL (≈ 0.715 µM). The viability at 72 h, 1.25 ug/ml in data set [2] is 85%. Also, in [3], the viability at 72 h, 5 ug/ml worked out at 80%. Further, in data set [4], the viability at 72 h, 10 ug/ml worked out at 67%. Besides, the viability at 72 h, 20 ug/ml in data set [5] was 60%. Also, the Activity in the data set with Serum came out at 85%; in [6] it was 95%. In addition, the half-life in [7] is 192 h; in [8], 48 h. Further, the logD in data set [9] was 1.5. Besides, the “Selectivity Index” value in data set [10] is reported as >111.
For the molecule `CC(=O)O/N=C1\c2ccccc2-c2c1c(-n1ccnc1)nc1ccc(Br)cc21`, in data set [1], the minimal inhibitory concentration (MIC) was < 0.2 µg/mL. Moreover, in data set [2], the viability at 72 h, 1.25 ug/ml was 87%. Moreover, the viability at 72 h, 5 ug/ml in data set [3] came to 78%. Also, the viability at 72 h, 10 ug/ml in data set [4] was determined as 59%. The viability at 72 h, 20 ug/ml in [5] was found to be 42%. Also, the Activity came out at 94% in the data set with Serum and 95% in [6]. The results for the half-life in [7] and in data set [8] were 84 h and 48 h, respectively. In addition, the logD in data set [9] was determined as 1.1. For the same molecule, the “Selectivity Index” value in data set [10] is recorded as >71.
`CC(C)(C)OC(=O)N1CCC[C@H]1C(=O)O/N=C1\c2ccccc2-c2c1c(-n1ccnc1)nc1ccc(Br)cc21` came in with a minimum inhibitory concentration (MIC) in [1] of 0.39 µg/mL (≈ 0.663 µM). In addition, in data set [2], the viability at 72 h, 1.25 ug/ml is 87%. Besides, the viability at 72 h, 5 ug/ml in data set [3] came to 86%. For the same molecule, the viability at 72 h, 10 ug/ml in data set [4] amounted to 74%. Besides, the viability at 72 h, 20 ug/ml in [5] amounted to 78%. For the same molecule, the figures for the Activity (in the data set on Serum; in data set [6]) were 95% and 90%, respectively. Also, the values for the half-life in data set [7] and in [8] were 24 h and 12 h, respectively. The molecule also had a logD in data set [9] of 1.3. Also, in data set [10], the “Selectivity Index” value is >102.
In data set [1], `CCCCCCCCC(=O)O/N=C1\c2ccccc2-c2c1c(-n1ccnc1)nc1ccc(Br)cc21` yielded an MIC of 0.39 µg/mL (≈ 0.734 µM). In [2], the viability at 72 h, 1.25 ug/ml turned out to be 87%. Moreover, in data set [3], the viability at 72 h, 5 ug/ml amounted to 85%. The viability at 72 h, 10 ug/ml in [4] was 77%. In addition, the viability at 72 h, 20 ug/ml in data set [5] was 72%. The Activity (with Serum; in [6]) was 95% in each case. The half-life in data set [7] was 72 h; in data set [8], 24 h. The logD in [9] turned out to be 1.9. In data set [10], the “Selectivity Index” value is given as >102.
`CCCCC(=O)O/N=C1\c2ccccc2-c2c1c(-n1ccnc1)nc1ccc(Br)cc21` returned an MIC in data set [1] of 0.28 µg/mL (≈ 0.589 µM). Also, the viability at 72 h, 1.25 ug/ml in data set [2] was 85%. Moreover, the viability at 72 h, 5 ug/ml in data set [3] was found to be 82%. The viability at 72 h, 10 ug/ml in data set [4] was 75%. For the same molecule, the viability at 72 h, 20 ug/ml in [5] was found to be 51%. Besides, the Activity (in the data set on Serum; in data set [6]) was 90% throughout. The half-life in data set [7] is 144 h; in data set [8], 72 h. The log distribution coefficient (logD) in data set [9] worked out at 1.6. Further, the “Selectivity Index” value in [10] is 60.
Regarding `CC(C)(C)OC(=O)NC(Cc1ccccc1)C(=O)O/N=C1\c2ccccc2-c2c1c(N1CCN(c3ccccn3)CC1)nc1ccc(Br)cc21` (stereo unspecified), the MIC in data set [1] amounted to 3.47 µg/mL (≈ 4.73 µM). Further, in data set [2], the viability at 72 h, 1.25 ug/ml amounted to 87%. Further, in data set [3], the viability at 72 h, 5 ug/ml came to 87%. In addition, the viability at 72 h, 10 ug/ml in data set [4] was found to be 71%. The viability at 72 h, 20 ug/ml in data set [5] came to 73%. The Activity turned out to be 70% with Serum and 98% in data set [6]. In addition, the half-life was 432 h in data set [7] and 72 h in data set [8]. Further, the logD in [9] stood at 1.2. In addition, in [10], the “Selectivity Index” value is recorded as >12.

As usually defined, the MIC is the least concentration at which growth counts as inhibited. Usually half-life stands for the time in which the quantity being followed falls by half. As a reminder, the logD is lipophilicity at a set pH, counting ionised and neutral species.
